From ChEMBL document CHEMBL1126829, “Synthesis and relative potencies of new constrained CRF antagonists” (1993)
Where a SMILES comes first, the peptide text is derived from it. [ ]: non-standard residue; d: D form. NMeL = CN[C@@H](CC(C)C)C(=O)O; NMeA = CN[C@@H](C)C(=O)O

Legend:
Rattus norvegicus [1] = species on record: Rattus norvegicus; test: Percent intrinsic activity was determined in rat pituitary cells; format: functional, Pituitary gland cell
Rattus norvegicus [2] = species on record: Rattus norvegicus; test: Compound was tested in vitro to antagonize CRF-induced release of ACTH by rat pituitary cells in culture; format: functional, Pituitary gland cell
Outline: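 Collagenase-dispersed rat anterior pituitary cells were grown in monolayer culture for 3–5 days. Cells were then incubated for 3 h with peptide at several doses against 1 nM CRF stimulation (n = 3). ACTH secreted into the medium was measured by double-antibody RIA. Relative potencies were derived from the dose-response curves.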

Compound	IA (Rattus norvegicus [1])	Potency (Rattus norvegicus [2])
H-DLTFHLLREMLEMAKAEQEAEQAALNRLLLEEA-NH2	14%	0.12
CCCC[C@H](NC(=O)[C@H](CCC(=O)O)NC(=O)[C@H](CC(C)C)NC(=O)[C@@H](NC(=O)[C@H](CCC(=O)O)NC(=O)[C@H](CCCN=C(N)N)NC(=O)[C@H](CC(C)C)NC(=O)[C@](C)(CC(C)C)NC(=O)[C@H](Cc1c[nH]cn1)NC(=O)[C@H](N)Cc1ccccc1)C(C)C)C(=O)N[C@@H](C)C(=O)N[C@@H](CCCN=C(N)N)C(=O)NC(C)(C)C(=O)N[C@@H](CCC(=O)O)C(=O)N[C@@H](CCC(N)=O)C(=O)N[C@@H](CC(C)C)C(=O)NC(C)(C)C(=O)N[C@@H](CCC(N)=O)C(=O)N[C@@H](CCC(N)=O)C(=O)NC(C)(C)C(=O)N[C@@H](Cc1c[nH]cn1)C(=O)N[C@@H](CO)C(=O)N[C@@H](CC(N)=O)C(=O)N[C@@H](CCCN=C(N)N)C(=O)N[C@@H](CCCCN)C(=O)N[C@@H](CC(C)C)C(=O)N[C@@H](CCCC)C(=O)N[C@@H](CCC(=O)O)C(=O)N[C@H](C(=O)N[C@H](C(N)=O)[C@@H](C)CC)[C@@H](C)CC	23%	
CSCC[C@H](NC(=O)[C@H](CCC(=O)O)NC(=O)[C@H](CCCN=C(N)N)NC(=O)[C@H](CC(C)C)N(C)C(=O)[C@H](CC(C)C)NC(=O)[C@H](Cc1c[nH]cn1)NC(=O)[C@H](Cc1ccccc1)NC(=O)[C@@H](NC(=O)[C@H](CC(C)C)N(C)C(=O)[C@@H](N)CC(=O)O)[C@@H](C)O)C(=O)N[C@@H](CC(C)C)C(=O)N[C@@H](CCC(=O)O)C(=O)N[C@@H](CCSC)C(=O)N(C)[C@@H](C)C(=O)N[C@@H](CCCCN)C(=O)N[C@@H](C)C(=O)N[C@@H](CCC(=O)O)C(=O)N[C@@H](CCC(N)=O)C(=O)N(C)[C@@H](CC(C)C)C(=O)N[C@@H](C)C(=O)N[C@@H](CCC(=O)O)C(=O)N[C@@H](CCC(N)=O)C(=O)N[C@@H](C)C(=O)N(C)[C@@H](C)C(=O)N[C@@H](CC(C)C)C(=O)N[C@@H](CC(N)=O)C(=O)N[C@@H](CCCN=C(N)N)C(=O)N[C@@H](CC(C)C)C(=O)N(C)[C@@H](CC(C)C)C(=O)N[C@@H](CC(C)C)C(=O)N[C@@H](CCC(=O)O)C(=O)N[C@@H](CCC(=O)O)C(=O)N(C)[C@@H](C)C(N)=O (H-D[NMeL]TFHL[NMeL]REMLEM[NMeA]KAEQ[NMeL]AEQA[NMeA]LNRL[NMeL]LEE[NMeA]-NH2)	0%	0
CCCC[C@H](NC(=O)[C@H](CCC(=O)O)NC(=O)[C@H](CC(C)C)NC(=O)[C@@H](NC(=O)[C@H](CCC(=O)O)NC(=O)[C@H](CCCN=C(N)N)NC(=O)[C@](C)(CC(C)C)NC(=O)[C@H](CC(C)C)NC(=O)[C@H](Cc1c[nH]cn1)NC(=O)[C@H](N)Cc1ccccc1)C(C)C)C(=O)N[C@@H](C)C(=O)N[C@@H](CCCN=C(N)N)C(=O)NC(C)(C)C(=O)N[C@@H](CCC(=O)O)C(=O)N[C@@H](CCC(N)=O)C(=O)N[C@@H](CC(C)C)C(=O)NC(C)(C)C(=O)N[C@@H](CCC(N)=O)C(=O)N[C@@H](CCC(N)=O)C(=O)NC(C)(C)C(=O)N[C@@H](Cc1c[nH]cn1)C(=O)N[C@@H](CO)C(=O)N[C@@H](CC(N)=O)C(=O)N[C@@H](CCCN=C(N)N)C(=O)N[C@@H](CCCCN)C(=O)N[C@@H](CC(C)C)C(=O)N[C@@H](CCCC)C(=O)N[C@@H](CCC(=O)O)C(=O)N[C@H](C(=O)N[C@H](C(N)=O)[C@@H](C)CC)[C@@H](C)CC	8%	
